We go through one compound from ChEMBL document CHEMBL5705905, “Pharmacological targeting of kinases MST1 and MST2 augments tissue repair and regeneration” (Sci Transl Med, 2016).

Active and inactive are the calls of the source. The rule behind the calls is not given here.

In series [1] the target is Vascular endothelial growth factor receptor 2 (Homo sapiens) (UniProt P35968). Kind of series: Inhibition of VEGFR2 (unknown origin) assessed as remaining activity at 1 uM by Kinome scan method relative to control.
Sequence of Vascular endothelial growth factor receptor 2 (Homo sapiens) (P35968 whole entry): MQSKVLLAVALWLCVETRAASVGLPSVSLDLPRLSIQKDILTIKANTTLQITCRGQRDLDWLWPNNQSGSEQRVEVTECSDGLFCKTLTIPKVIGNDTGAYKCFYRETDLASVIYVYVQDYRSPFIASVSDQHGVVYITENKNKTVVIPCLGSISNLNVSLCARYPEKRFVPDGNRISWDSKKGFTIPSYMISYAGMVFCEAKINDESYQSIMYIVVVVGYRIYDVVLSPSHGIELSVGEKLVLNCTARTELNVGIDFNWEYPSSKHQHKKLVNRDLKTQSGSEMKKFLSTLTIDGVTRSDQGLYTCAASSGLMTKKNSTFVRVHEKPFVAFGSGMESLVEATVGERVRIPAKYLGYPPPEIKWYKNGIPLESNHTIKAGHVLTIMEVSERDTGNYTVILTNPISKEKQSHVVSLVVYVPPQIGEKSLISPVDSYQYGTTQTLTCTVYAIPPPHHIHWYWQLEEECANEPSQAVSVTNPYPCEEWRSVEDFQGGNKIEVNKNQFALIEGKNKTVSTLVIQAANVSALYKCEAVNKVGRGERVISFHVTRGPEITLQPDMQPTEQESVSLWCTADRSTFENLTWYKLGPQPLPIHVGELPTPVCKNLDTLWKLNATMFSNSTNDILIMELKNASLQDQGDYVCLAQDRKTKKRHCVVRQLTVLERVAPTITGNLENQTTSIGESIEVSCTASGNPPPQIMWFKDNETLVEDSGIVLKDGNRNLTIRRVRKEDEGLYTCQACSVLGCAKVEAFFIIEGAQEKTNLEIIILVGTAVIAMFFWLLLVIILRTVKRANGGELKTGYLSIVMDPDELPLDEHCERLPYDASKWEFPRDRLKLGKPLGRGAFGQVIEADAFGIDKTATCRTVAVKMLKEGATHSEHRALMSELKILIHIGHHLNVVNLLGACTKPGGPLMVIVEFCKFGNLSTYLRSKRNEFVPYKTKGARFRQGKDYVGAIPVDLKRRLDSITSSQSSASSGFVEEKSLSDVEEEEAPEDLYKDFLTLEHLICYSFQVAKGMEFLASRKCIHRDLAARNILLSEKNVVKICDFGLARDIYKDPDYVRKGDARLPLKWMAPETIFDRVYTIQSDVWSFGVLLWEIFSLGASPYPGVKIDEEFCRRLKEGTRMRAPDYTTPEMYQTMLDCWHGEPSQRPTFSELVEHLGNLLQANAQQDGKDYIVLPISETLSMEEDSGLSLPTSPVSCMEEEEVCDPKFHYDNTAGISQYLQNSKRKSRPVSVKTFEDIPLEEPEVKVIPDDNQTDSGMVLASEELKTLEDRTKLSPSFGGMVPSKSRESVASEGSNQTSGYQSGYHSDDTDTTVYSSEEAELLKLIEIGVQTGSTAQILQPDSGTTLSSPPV
Series [2] addresses Calcium/calmodulin-dependent protein kinase type 1G (Homo sapiens) (UniProt Q96NX5). As to the kind of experiment: Inhibition of CAMK1G (unknown origin) assessed as remaining activity at 1 uM by Kinome scan method relative to control. The essentials: (§1)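 Active-site-dependent competition-binding profiling (KINOMEscan) at 1 μM against a 468-kinase panel; compound supplied from a 10 mM DMSO stock. Read-out is ctrl% = (test signal − positive control signal)/(negative control signal − positive control signal) × 100. DMSO is the negative control (100%) and a control compound the positive control (0%). Lower ctrl% means tighter binding.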

Series [3] concerns the target Receptor-interacting serine/threonine-protein kinase 1 (Homo sapiens) (UniProt Q13546). As to the kind of experiment: Inhibition of RIPK1 (unknown origin) assessed as remaining activity at 1 uM by Kinome scan method relative to control.
Series [4] deals with Phosphatidylinositol 4,5-bisphosphate 3-kinase catalytic subunit alpha isoform (Homo sapiens), P42336 [C420R]. Kind of series: Inhibition of PIK3CA C420R mutant (unknown origin) assessed as remaining activity at 1 uM by Kinome scan method relative to control.
Series [5] concerns the target Inhibitor of nuclear factor kappa-B kinase subunit alpha (Homo sapiens) (UniProt O15111). As to the kind of experiment: Inhibition of IKK-alpha (unknown origin) assessed as remaining activity at 1 uM by Kinome scan method relative to control.
The target of series [6] is Serine/threonine-protein kinase tousled-like 1 (Homo sapiens) (UniProt Q9UKI8). As to the kind of experiment: Inhibition of TLK1 (unknown origin) assessed as remaining activity at 1 uM by Kinome scan method relative to control.
Sequence of Serine/threonine-protein kinase tousled-like 1 (Homo sapiens) (Q9UKI8 whole entry): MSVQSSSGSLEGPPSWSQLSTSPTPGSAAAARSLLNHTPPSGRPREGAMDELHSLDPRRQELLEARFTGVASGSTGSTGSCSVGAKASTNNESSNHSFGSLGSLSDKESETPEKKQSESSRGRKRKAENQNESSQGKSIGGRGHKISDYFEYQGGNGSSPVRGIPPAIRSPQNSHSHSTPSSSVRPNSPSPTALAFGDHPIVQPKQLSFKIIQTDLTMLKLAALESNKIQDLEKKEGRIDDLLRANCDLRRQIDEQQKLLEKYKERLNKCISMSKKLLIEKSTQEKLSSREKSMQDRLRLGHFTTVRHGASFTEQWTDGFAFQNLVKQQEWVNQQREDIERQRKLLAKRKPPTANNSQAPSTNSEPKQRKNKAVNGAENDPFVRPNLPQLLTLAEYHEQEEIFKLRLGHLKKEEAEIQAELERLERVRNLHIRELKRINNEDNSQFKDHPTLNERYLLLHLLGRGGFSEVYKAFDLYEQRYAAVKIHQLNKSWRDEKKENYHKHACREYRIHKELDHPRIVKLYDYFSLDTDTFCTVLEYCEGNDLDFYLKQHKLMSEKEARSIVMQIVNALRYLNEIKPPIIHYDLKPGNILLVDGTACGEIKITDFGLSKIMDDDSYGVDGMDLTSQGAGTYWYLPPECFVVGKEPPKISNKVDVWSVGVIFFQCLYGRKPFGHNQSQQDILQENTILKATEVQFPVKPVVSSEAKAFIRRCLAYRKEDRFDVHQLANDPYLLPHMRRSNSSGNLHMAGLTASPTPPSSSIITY
Series [7] deals with Mast/stem cell growth factor receptor Kit (Homo sapiens), P10721 [V559D]. As to the kind of experiment: Inhibition of KIT V559D mutant (unknown origin) assessed as remaining activity at 1 uM by Kinome scan method relative to control.
Series [8] has as its target Ribosomal protein S6 kinase alpha-2 (Homo sapiens) (UniProt Q15349). Kind of series: Inhibition of N-terminal kinase domain RSK3 (unknown origin) assessed as remaining activity at 1 uM by Kinome scan method relative to control.
The nature of series [9]: Half life in male Sprague-Dawley rat at 5 mg/kg, iv measured for 24 hrs by LC-MS/MS analysis. The format is ADME, organism-based. The following applies: in vivo. The essentials:
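Sprague-Dawley rats, single intravenous or oral dose. Parameters (half-life, AUC, bioavailability) reported in a supplementary table.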

For series [10], the target named is Tyrosine-protein kinase ABL1 (Homo sapiens) (UniProt P00519). Kind of series: Inhibition of phosphorylated ABL1 (unknown origin) assessed as remaining activity at 1 uM by Kinome scan method relative to control.
For series [11], the target named is Wee1-like protein kinase 2 (Homo sapiens) (UniProt P0C1S8). Kind of series: Inhibition of WEE2 (unknown origin) assessed as remaining activity at 1 uM by Kinome scan method relative to control.
The target of series [12] is Ephrin type-A receptor 5 (Homo sapiens) (UniProt P54756). As to the kind of experiment: Inhibition of EPHA5 (unknown origin) assessed as remaining activity at 1 uM by Kinome scan method relative to control.
The target in series [13] is CDK4/Cyclin D3 (Homo sapiens) (UniProt P11802+P30281). Kind of series: Inhibition of CDK4/cyclinD3 (unknown origin) assessed as remaining activity at 1 uM by Kinome scan method relative to control. The format is protein-complex assay. In short, it runs like this: as §1
In series [14] the target is MAP kinase-activated protein kinase 5 (Homo sapiens) (UniProt Q8IW41). As to the kind of experiment: Inhibition of MAPKAPK5 (unknown origin) assessed as remaining activity at 1 uM by Kinome scan method relative to control.
Series [15] has as its target Death-associated protein kinase 2 (Homo sapiens) (UniProt Q9UIK4). Kind of series: Inhibition of DAPK2 (unknown origin) assessed as remaining activity at 1 uM by Kinome scan method relative to control. In short, it runs like this: as §1
Series [16] addresses Testis-specific serine/threonine-protein kinase 1 (Homo sapiens) (UniProt Q9BXA7). As to the kind of experiment: Inhibition of TSSK1B (unknown origin) assessed as remaining activity at 1 uM by Kinome scan method relative to control.
Series [17] is described as follows: Acute toxicity in mouse assessed as increase in liver/body weight ratio at 1 mg/kg,ip administrated once a daily for 3 weeks relative to control. The series is classed as organism-based. Particulars: in vivo, 504 h. The essentials: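 Postnatal mice dosed from 10 days of age with vehicle or 1 mg/kg once per day for 21 days (3 weeks). Vehicle is 0.1% citric acid aqueous solution containing 20% Kolliphor HS 15. Liver sections stained with H&E and by IHC for CK19 and BrdU, with positive cells quantified (n = 3). Liver/body weight ratio recorded (n = 4). Values are means ± SD versus vehicle, Student's t test.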

For series [18], the target named is Mitogen-activated protein kinase kinase kinase 2 (Homo sapiens, UniProt Q9Y2U5). Kind of series: Binding affinity to MAP3K2 (unknown origin) assessed as dissociation constant.
Sequence of Mitogen-activated protein kinase kinase kinase 2 (Q9Y2U5 whole entry): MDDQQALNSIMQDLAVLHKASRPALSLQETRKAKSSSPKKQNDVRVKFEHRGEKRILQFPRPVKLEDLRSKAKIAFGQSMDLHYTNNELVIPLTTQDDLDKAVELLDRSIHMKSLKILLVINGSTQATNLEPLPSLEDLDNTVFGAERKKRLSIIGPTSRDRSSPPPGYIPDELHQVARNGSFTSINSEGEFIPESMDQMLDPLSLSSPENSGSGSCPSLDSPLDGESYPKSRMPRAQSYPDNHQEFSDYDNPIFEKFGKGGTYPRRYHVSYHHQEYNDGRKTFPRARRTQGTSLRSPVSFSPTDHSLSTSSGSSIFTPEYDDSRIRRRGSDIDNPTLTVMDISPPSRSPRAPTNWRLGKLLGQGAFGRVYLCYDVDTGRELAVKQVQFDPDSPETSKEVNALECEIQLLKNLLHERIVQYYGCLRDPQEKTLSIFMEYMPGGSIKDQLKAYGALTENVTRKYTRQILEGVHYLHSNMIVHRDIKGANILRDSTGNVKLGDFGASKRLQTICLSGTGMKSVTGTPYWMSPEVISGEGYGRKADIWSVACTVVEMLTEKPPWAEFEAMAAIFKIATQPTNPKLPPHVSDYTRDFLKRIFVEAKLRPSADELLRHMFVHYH
Series [19] addresses Mitogen-activated protein kinase kinase kinase kinase 4 (Homo sapiens) (UniProt O95819). As to the kind of experiment: Inhibition of MAP4K4 (unknown origin) assessed as remaining activity at 1 uM by Kinome scan method relative to control.
Series [20] concerns the target cGMP-dependent protein kinase 1 (Homo sapiens) (UniProt Q13976). Kind of series: Inhibition of PRKG1 (unknown origin) assessed as remaining activity at 1 uM by Kinome scan method relative to control.
The next series relates to RAW264.7. As to the kind of experiment: Inhibition of MST1/2 (unknown origin) in mouse RAW264.7 cells assessed as H2O2 stimulated MST1/2 autophosphorylation level at 1 to 3 uM by immunoblot analysis. The series is classed as cell-based. The following applies: dose 1-3 µM.
Series [21] addresses Calcium/calmodulin-dependent protein kinase type II subunit alpha (Homo sapiens) (UniProt Q9UQM7). Kind of series: Inhibition of CAMK2A (unknown origin) assessed as remaining activity at 1 uM by Kinome scan method relative to control. In short, it runs like this:
as §1

The target in series [22] is Phosphatidylinositol 4,5-bisphosphate 3-kinase catalytic subunit gamma isoform (Homo sapiens, UniProt P48736). Kind of series: Inhibition of PIK3CG (unknown origin) in presence of ATP by enzymatic assay.
Sequence of Phosphatidylinositol 4,5-bisphosphate 3-kinase catalytic subunit gamma isoform (P48736 whole entry, canonical isoform): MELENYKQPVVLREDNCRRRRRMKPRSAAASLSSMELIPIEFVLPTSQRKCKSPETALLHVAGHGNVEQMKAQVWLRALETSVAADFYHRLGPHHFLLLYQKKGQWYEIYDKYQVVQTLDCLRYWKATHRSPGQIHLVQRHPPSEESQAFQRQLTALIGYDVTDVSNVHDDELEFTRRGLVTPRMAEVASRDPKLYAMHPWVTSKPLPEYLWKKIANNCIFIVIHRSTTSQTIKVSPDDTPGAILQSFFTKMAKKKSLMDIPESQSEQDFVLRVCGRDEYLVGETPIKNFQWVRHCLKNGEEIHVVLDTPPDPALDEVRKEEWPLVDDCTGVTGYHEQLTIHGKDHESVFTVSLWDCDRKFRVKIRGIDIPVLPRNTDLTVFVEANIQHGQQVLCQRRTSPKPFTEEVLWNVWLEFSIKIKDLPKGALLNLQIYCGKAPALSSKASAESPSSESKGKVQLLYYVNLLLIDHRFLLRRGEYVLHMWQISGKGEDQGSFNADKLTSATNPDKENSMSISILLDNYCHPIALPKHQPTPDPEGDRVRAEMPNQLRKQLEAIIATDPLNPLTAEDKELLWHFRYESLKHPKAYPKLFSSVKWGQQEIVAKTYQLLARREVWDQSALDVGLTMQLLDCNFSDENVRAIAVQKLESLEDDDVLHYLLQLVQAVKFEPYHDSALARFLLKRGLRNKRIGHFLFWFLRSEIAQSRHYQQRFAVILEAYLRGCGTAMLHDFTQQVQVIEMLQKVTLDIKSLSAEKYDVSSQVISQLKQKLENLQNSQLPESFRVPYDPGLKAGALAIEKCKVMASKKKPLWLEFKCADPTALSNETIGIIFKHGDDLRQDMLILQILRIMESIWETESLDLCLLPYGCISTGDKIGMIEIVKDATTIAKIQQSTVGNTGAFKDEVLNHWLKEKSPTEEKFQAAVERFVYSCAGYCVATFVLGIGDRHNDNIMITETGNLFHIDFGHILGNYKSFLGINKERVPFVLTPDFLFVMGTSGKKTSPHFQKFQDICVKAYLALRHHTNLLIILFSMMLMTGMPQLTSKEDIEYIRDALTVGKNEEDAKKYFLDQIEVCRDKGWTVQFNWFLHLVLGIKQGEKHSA
Series [23] deals with T1, Serine/threonine-protein kinase 3 (Homo sapiens, UniProt Q13188).
T1 sequence (Q13188 whole entry): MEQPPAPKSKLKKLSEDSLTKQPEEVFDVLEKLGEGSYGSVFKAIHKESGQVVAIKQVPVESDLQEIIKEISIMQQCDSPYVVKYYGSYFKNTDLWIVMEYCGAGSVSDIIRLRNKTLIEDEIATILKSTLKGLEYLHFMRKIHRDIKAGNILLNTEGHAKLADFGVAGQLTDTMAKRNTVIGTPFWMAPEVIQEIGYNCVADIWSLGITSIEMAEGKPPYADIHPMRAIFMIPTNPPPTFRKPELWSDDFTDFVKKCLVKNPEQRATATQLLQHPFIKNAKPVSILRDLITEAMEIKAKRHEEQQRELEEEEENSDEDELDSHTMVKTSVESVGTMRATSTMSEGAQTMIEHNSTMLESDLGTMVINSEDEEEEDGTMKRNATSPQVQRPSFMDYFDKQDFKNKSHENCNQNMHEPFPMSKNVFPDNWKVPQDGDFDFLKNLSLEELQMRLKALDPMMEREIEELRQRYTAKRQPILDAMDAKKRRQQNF
As to the kind of experiment: Binding affinity to MST2 (unknown origin) assessed as dissociation constant.

The half-life is how long it takes for the measured level to halve. Low values mean rapid decline, high ones slow decline. In general, Kd refers to a measure of binding affinity in units of concentration. For orientation: IC50 means the concentration at which inhibition is half-maximal.

Sequence of cGMP-dependent protein kinase 1 (Homo sapiens) (Q13976 whole entry): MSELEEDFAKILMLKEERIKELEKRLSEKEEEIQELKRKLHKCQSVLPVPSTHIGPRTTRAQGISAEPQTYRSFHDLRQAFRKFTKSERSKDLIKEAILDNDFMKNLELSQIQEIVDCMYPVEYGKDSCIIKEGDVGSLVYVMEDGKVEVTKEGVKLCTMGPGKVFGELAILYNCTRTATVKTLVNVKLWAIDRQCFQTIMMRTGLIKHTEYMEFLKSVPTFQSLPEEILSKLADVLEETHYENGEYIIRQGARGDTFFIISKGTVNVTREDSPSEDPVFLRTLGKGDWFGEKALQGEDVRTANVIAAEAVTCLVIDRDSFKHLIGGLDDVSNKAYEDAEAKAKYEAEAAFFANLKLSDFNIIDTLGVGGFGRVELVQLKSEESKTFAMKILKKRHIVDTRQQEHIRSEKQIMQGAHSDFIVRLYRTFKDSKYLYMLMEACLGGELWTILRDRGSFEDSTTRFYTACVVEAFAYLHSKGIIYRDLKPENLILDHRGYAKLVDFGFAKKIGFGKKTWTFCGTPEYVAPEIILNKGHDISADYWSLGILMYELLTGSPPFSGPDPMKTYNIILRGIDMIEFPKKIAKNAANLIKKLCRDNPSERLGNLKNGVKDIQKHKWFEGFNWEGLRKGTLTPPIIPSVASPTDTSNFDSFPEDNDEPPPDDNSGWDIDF
Sequence of Calcium/calmodulin-dependent protein kinase type II subunit alpha (Homo sapiens) (Q9UQM7 whole entry): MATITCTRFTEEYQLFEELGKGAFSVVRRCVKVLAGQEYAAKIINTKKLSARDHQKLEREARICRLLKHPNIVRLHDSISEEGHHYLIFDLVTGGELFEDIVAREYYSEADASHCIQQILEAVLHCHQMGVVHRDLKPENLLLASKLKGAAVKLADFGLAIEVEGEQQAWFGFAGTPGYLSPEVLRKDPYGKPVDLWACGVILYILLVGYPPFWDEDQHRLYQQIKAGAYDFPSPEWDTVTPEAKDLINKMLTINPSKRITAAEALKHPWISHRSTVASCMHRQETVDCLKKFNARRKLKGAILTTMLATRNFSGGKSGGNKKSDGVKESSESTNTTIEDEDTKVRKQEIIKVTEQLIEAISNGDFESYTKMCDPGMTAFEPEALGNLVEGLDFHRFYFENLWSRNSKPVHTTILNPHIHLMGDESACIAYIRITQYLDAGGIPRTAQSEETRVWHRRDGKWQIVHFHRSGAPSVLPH

Consider `CN1C(=O)c2sccc2N(C)c2nc(Nc3ccc(S(N)(=O)=O)cc3)ncc21`, for which the Activity in series [1] was determined as 100%; in series [2] it was 100%; in series [3], 100%; in [4], 96%; in [5], 94%; in series [6], 100%. The Activity in [7] came out at 97%; in series [8], 97%; in series [10], 13%; in [11], 91%; in [12], 100%; in series [13], 100%. In addition, the Activity in series [14] was determined as 91%; in [15], 100%; in series [16], 100%; in series [17], 15%; in [19], 100%; in series [20] it was 98%. In addition, in series [21], the Activity was determined as 77%. Further, the half-life in series [9] was 74.4 min. Besides, the Kd in series [18] was 19 nM; in [23], 11 nM. The inhibition entry with RAW264.7 was “Active”. Also, in series [22], the IC50 was 38.4 nM.
